# Source: ChEMBL document CHEMBL5058577, “EUbOPEN Chemogenomics Library 2 (Multiplex)” (2022)
# Tested on: U2OS
# Assay: Multiplex assay against U2OS
# Type: toxicity, cell-based
# Conditions: human
# Outline: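 At seeding, live cells were stained with Hoechst33342, BioTracker Green Microtubule Cytoskeleton Dye, MitoTracker Red and Annexin V Alexa Fluor 680. After compound addition they were imaged on a CQ1 microscope at 37°C and 5% CO2, and CellPathfinder machine-learning gating sorted them into Hoechst high-intensity objects or normal cells, with normal cells further split into healthy, pyknosed or fragmented nuclei and pyknosed cells into mitotic or apoptotic. Tubulin, mitochondrial-mass and membrane-permeability phenotypes are given as per cents of cells with healthy nuclei.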
# [1] = 12 h, 1 µM, compound concentration 1 uM, replicate 1
# [2] = 12 h, 1 µM, compound concentration 1 uM, replicate 2
# [3] = 12 h, 10 µM, compound concentration 10 uM, replicate 1
# [4] = 12 h, 10 µM, compound concentration 10 uM, replicate 2
# [5] = 24 h, 1 µM, compound concentration 1 uM, replicate 1
# [6] = 24 h, 1 µM, compound concentration 1 uM, replicate 2
# [7] = 24 h, 10 µM, compound concentration 10 uM, replicate 1
# [8] = 24 h, 10 µM, compound concentration 10 uM, replicate 2
# [9] = 48 h, 1 µM, compound concentration 1 uM, replicate 1
# [10] = 48 h, 1 µM, compound concentration 1 uM, replicate 2
# [11] = 48 h, 10 µM, compound concentration 10 uM, replicate 1
# [12] = 48 h, 10 µM, compound concentration 10 uM, replicate 2
compound,measurement,setting,value
O=C(Nc1cc(-c2ccccc2)nn1-c1ccccc1F)c1ccc([N+](=O)[O-])cc1,Population Apoptotic (%),[1],86%
same,Population Fragmented Nuclei (%),[1],25%
same,Population Healthy Nuclei (%),[1],66%
same,Population Hoechst High Intensity Objects (%),[1],4%
same,Population Membrane Permeable-Phenotype (%),[1],10%
same,Population Mitochondria Different-Phenotype (%),[1],4%
same,Population Mitotic Cells (%),[1],13%
same,Population Normal (%),[1],95%
same,Population Pyknosed Nuclei (%),[1],8%
same,Population Tubulin-Different-Phenotype (%),[1],4%
same,Total Cell Count,[1],293
same,Population Apoptotic (%),[2],91%
same,Population Fragmented Nuclei (%),[2],14%
same,Population Healthy Nuclei (%),[2],78%
same,Population Hoechst High Intensity Objects (%),[2],1%
same,Population Membrane Permeable-Phenotype (%),[2],9%
same,Population Mitotic Cells (%),[2],8%
same,Population Normal (%),[2],98%
same,Population Pyknosed Nuclei (%),[2],6%
same,Population Tubulin-Different-Phenotype (%),[2],9%
same,Total Cell Count,[2],182
same,Population Apoptotic (%),[3],66%
same,Population Fragmented Nuclei (%),[3],30%
same,Population Healthy Nuclei (%),[3],60%
same,Population Hoechst High Intensity Objects (%),[3],3%
same,Population Membrane Permeable-Phenotype (%),[3],11%
same,Population Mitochondria Different-Phenotype (%),[3],5%
same,Population Mitotic Cells (%),[3],33%
same,Population Normal (%),[3],96%
same,Population Pyknosed Nuclei (%),[3],9%
same,Population Tubulin-Different-Phenotype (%),[3],7%
same,Total Cell Count,[3],293
same,Population Apoptotic (%),[4],94%
same,Population Fragmented Nuclei (%),[4],12%
same,Population Healthy Nuclei (%),[4],73%
same,Population Hoechst High Intensity Objects (%),[4],0%
same,Population Mitochondria Different-Phenotype (%),[4],8%
same,Population Mitotic Cells (%),[4],5%
same,Population Normal (%),[4],100%
same,Population Pyknosed Nuclei (%),[4],13%
same,Population Tubulin-Different-Phenotype (%),[4],6%
same,Total Cell Count,[4],134
same,Population Apoptotic (%),[5],91%
same,Population Fragmented Nuclei (%),[5],24%
same,Population Healthy Nuclei (%),[5],68%
same,Population Hoechst High Intensity Objects (%),[5],3%
same,Population Membrane Permeable-Phenotype (%),[5],6%
same,Population Mitochondria Different-Phenotype (%),[5],4%
same,Population Mitotic Cells (%),[5],8%
same,Population Normal (%),[5],96%
same,Population Pyknosed Nuclei (%),[5],7%
same,Population Tubulin-Different-Phenotype (%),[5],5%
same,Total Cell Count,[5],342
same,Population Apoptotic (%),[6],100%
same,Population Fragmented Nuclei (%),[6],15%
same,Population Healthy Nuclei (%),[6],76%
same,Population Hoechst High Intensity Objects (%),[6],1%
same,Population Membrane Permeable-Phenotype (%),[6],9%
same,Population Mitochondria Different-Phenotype (%),[6],5%
same,Population Mitotic Cells (%),[6],0%
same,Population Normal (%),[6],98%
same,Population Pyknosed Nuclei (%),[6],8%
same,Population Tubulin-Different-Phenotype (%),[6],6%
same,Total Cell Count,[6],226
same,Population Apoptotic (%),[7],91%
same,Population Fragmented Nuclei (%),[7],25%
same,Population Healthy Nuclei (%),[7],64%
same,Population Hoechst High Intensity Objects (%),[7],1%
same,Population Membrane Permeable-Phenotype (%),[7],7%
same,Population Mitochondria Different-Phenotype (%),[7],3%
same,Population Mitotic Cells (%),[7],8%
same,Population Normal (%),[7],98%
same,Population Pyknosed Nuclei (%),[7],9%
same,Population Tubulin-Different-Phenotype (%),[7],5%
same,Total Cell Count,[7],353
same,Population Apoptotic (%),[8],100%
same,Population Fragmented Nuclei (%),[8],14%
same,Population Healthy Nuclei (%),[8],76%
same,Population Hoechst High Intensity Objects (%),[8],0%
same,Population Membrane Permeable-Phenotype (%),[8],11%
same,Population Mitochondria Different-Phenotype (%),[8],8%
same,Population Mitotic Cells (%),[8],0%
same,Population Normal (%),[8],99%
same,Population Tubulin-Different-Phenotype (%),[8],8%
same,Total Cell Count,[8],164
same,Population Apoptotic (%),[9],89%
same,Population Fragmented Nuclei (%),[9],17%
same,Population Healthy Nuclei (%),[9],73%
same,Population Hoechst High Intensity Objects (%),[9],2%
same,Population Membrane Permeable-Phenotype (%),[9],9%
same,Population Mitochondria Different-Phenotype (%),[9],5%
same,Population Mitotic Cells (%),[9],10%
same,Population Normal (%),[9],97%
same,Population Pyknosed Nuclei (%),[9],8%
same,Population Tubulin-Different-Phenotype (%),[9],5%
same,Total Cell Count,[9],475
same,Population Apoptotic (%),[10],90%
same,Population Fragmented Nuclei (%),[10],12%
same,Population Healthy Nuclei (%),[10],79%
same,Population Hoechst High Intensity Objects (%),[10],1%
same,Population Membrane Permeable-Phenotype (%),[10],6%
same,Population Mitochondria Different-Phenotype (%),[10],4%
same,Population Normal (%),[10],98%
same,Total Cell Count,[10],371
same,Population Apoptotic (%),[11],81%
same,Population Fragmented Nuclei (%),[11],20%
same,Population Healthy Nuclei (%),[11],67%
same,Population Hoechst High Intensity Objects (%),[11],2%
same,Population Membrane Permeable-Phenotype (%),[11],8%
same,Population Mitochondria Different-Phenotype (%),[11],4%
same,Population Mitotic Cells (%),[11],18%
same,Population Normal (%),[11],97%
same,Population Pyknosed Nuclei (%),[11],12%
same,Population Tubulin-Different-Phenotype (%),[11],6%
same,Total Cell Count,[11],445
same,Population Apoptotic (%),[12],89%
same,Population Fragmented Nuclei (%),[12],10%
same,Population Healthy Nuclei (%),[12],76%
same,Population Membrane Permeable-Phenotype (%),[12],11%
same,Population Mitochondria Different-Phenotype (%),[12],8%
same,Population Mitotic Cells (%),[12],10%
same,Population Pyknosed Nuclei (%),[12],13%
same,Population Tubulin-Different-Phenotype (%),[12],8%
same,Total Cell Count,[12],226
CN(C)C/C=C/C(=O)Nc1ccc(C(=O)N2CCCC(Nc3ncc(Cl)c(-c4c[nH]c5ccccc45)n3)C2)cc1 (stereo unspecified),Population Apoptotic (%),[1],77%
same,Population Fragmented Nuclei (%),[1],31%
same,Population Healthy Nuclei (%),[1],60%
same,Population Hoechst High Intensity Objects (%),[1],2%
same,Population Membrane Permeable-Phenotype (%),[1],5%
same,Population Mitochondria Different-Phenotype (%),[1],3%
same,Population Mitotic Cells (%),[1],22%
same,Population Normal (%),[1],97%
same,Population Pyknosed Nuclei (%),[1],8%
same,Population Tubulin-Different-Phenotype (%),[1],4%
same,Total Cell Count,[1],228
same,Population Apoptotic (%),[2],83%
same,Population Fragmented Nuclei (%),[2],18%
same,Population Healthy Nuclei (%),[2],77%
same,Population Hoechst High Intensity Objects (%),[2],0%
same,Population Membrane Permeable-Phenotype (%),[2],6%
same,Population Mitochondria Different-Phenotype (%),[2],5%
same,Population Mitotic Cells (%),[2],16%
same,Population Normal (%),[2],99%
same,Population Pyknosed Nuclei (%),[2],4%
same,Population Tubulin-Different-Phenotype (%),[2],8%
same,Total Cell Count,[2],139
same,Population Apoptotic (%),[3],80%
same,Population Fragmented Nuclei (%),[3],31%
same,Population Healthy Nuclei (%),[3],47%
same,Population Hoechst High Intensity Objects (%),[3],5%
same,Population Membrane Permeable-Phenotype (%),[3],33%
same,Population Mitochondria Different-Phenotype (%),[3],40%
same,Population Mitotic Cells (%),[3],20%
same,Population Normal (%),[3],94%
same,Population Pyknosed Nuclei (%),[3],20%
same,Population Tubulin-Different-Phenotype (%),[3],49%
same,Total Cell Count,[3],233
same,Population Apoptotic (%),[4],75%
same,Population Fragmented Nuclei (%),[4],25%
same,Population Healthy Nuclei (%),[4],54%
same,Population Hoechst High Intensity Objects (%),[4],2%
same,Population Membrane Permeable-Phenotype (%),[4],23%
same,Population Mitochondria Different-Phenotype (%),[4],42%
same,Population Mitotic Cells (%),[4],25%
same,Population Normal (%),[4],97%
same,Population Tubulin-Different-Phenotype (%),[4],37%
same,Total Cell Count,[4],121
same,Population Apoptotic (%),[5],93%
same,Population Fragmented Nuclei (%),[5],34%
same,Population Healthy Nuclei (%),[5],53%
same,Population Hoechst High Intensity Objects (%),[5],2%
same,Population Membrane Permeable-Phenotype (%),[5],7%
same,Population Mitochondria Different-Phenotype (%),[5],2%
same,Population Mitotic Cells (%),[5],6%
same,Population Normal (%),[5],97%
same,Population Pyknosed Nuclei (%),[5],11%
same,Population Tubulin-Different-Phenotype (%),[5],6%
same,Total Cell Count,[5],271
same,Population Apoptotic (%),[6],100%
same,Population Fragmented Nuclei (%),[6],21%
same,Population Healthy Nuclei (%),[6],67%
same,Population Hoechst High Intensity Objects (%),[6],0%
same,Population Membrane Permeable-Phenotype (%),[6],8%
same,Population Mitotic Cells (%),[6],0%
same,Population Normal (%),[6],99%
same,Population Tubulin-Different-Phenotype (%),[6],5%
same,Total Cell Count,[6],164
same,Population Apoptotic (%),[7],87%
same,Population Fragmented Nuclei (%),[7],39%
same,Population Healthy Nuclei (%),[7],35%
same,Population Hoechst High Intensity Objects (%),[7],9%
same,Population Membrane Permeable-Phenotype (%),[7],22%
same,Population Mitochondria Different-Phenotype (%),[7],33%
same,Population Mitotic Cells (%),[7],12%
same,Population Normal (%),[7],90%
same,Population Pyknosed Nuclei (%),[7],25%
same,Population Tubulin-Different-Phenotype (%),[7],29%
same,Total Cell Count,[7],239
same,Population Apoptotic (%),[8],97%
same,Population Fragmented Nuclei (%),[8],31%
same,Population Hoechst High Intensity Objects (%),[8],5%
same,Population Membrane Permeable-Phenotype (%),[8],21%
same,Population Mitochondria Different-Phenotype (%),[8],28%
same,Population Mitotic Cells (%),[8],2%
same,Population Normal (%),[8],94%
same,Population Pyknosed Nuclei (%),[8],32%
same,Population Tubulin-Different-Phenotype (%),[8],17%
same,Total Cell Count,[8],135
same,Population Apoptotic (%),[9],94%
same,Population Fragmented Nuclei (%),[9],29%
same,Population Healthy Nuclei (%),[9],60%
same,Population Hoechst High Intensity Objects (%),[9],3%
same,Population Membrane Permeable-Phenotype (%),[9],10%
same,Population Mitochondria Different-Phenotype (%),[9],3%
same,Population Mitotic Cells (%),[9],5%
same,Population Normal (%),[9],96%
same,Population Pyknosed Nuclei (%),[9],10%
same,Population Tubulin-Different-Phenotype (%),[9],5%
same,Total Cell Count,[9],339
same,Population Apoptotic (%),[10],96%
same,Population Fragmented Nuclei (%),[10],10%
same,Population Healthy Nuclei (%),[10],77%
same,Population Membrane Permeable-Phenotype (%),[10],3%
same,Population Mitotic Cells (%),[10],3%
same,Population Pyknosed Nuclei (%),[10],12%
same,Population Tubulin-Different-Phenotype (%),[10],3%
same,Total Cell Count,[10],221
same,Population Apoptotic (%),[11],100%
same,Population Fragmented Nuclei (%),[11],50%
same,Population Healthy Nuclei (%),[11],17%
same,Population Hoechst High Intensity Objects (%),[11],15%
same,Population Membrane Permeable-Phenotype (%),[11],47%
same,Population Mitochondria Different-Phenotype (%),[11],27%
same,Population Mitotic Cells (%),[11],0%
same,Population Normal (%),[11],84%
same,Population Pyknosed Nuclei (%),[11],32%
same,Population Tubulin-Different-Phenotype (%),[11],38%
same,Total Cell Count,[11],251
same,Population Healthy Nuclei (%),[12],18%
same,Population Hoechst High Intensity Objects (%),[12],9%
same,Population Membrane Permeable-Phenotype (%),[12],26%
same,Population Mitochondria Different-Phenotype (%),[12],19%
same,Population Normal (%),[12],90%
same,Population Pyknosed Nuclei (%),[12],31%
same,Population Tubulin-Different-Phenotype (%),[12],23%
same,Total Cell Count,[12],157
